Compound activity deposited in PubChem BioAssay by several laboratories.
Most compounds without a hit are left out; they make up all but 4.8% or so of the library.
NALP3 yeast inh = NALP3 inflammasome inhibitors in reconstituted yeast, primary screen, luminescence, uHTS. Yeast reconstituted NLRP3/ASC/caspase-1, beta-gal luminescence, 24 h. inhibition, % at 10 µM. 330,000 tested, 0.39% active;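 active = inhibition of 50% or more; inactive = inhibition below 50%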;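 also: plate controls were induced DMSO wells for no effect and uninduced yeast grown without galactose for full effect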
Calb FLC = C. albicans growth inhibition with fluconazole, primary screen, CaCi-2 strain, Alamar Blue fluorescence. C. albicans CaCi-2 + fluconazole, 48 h. growth inhibition, % (test concentration not listed). 300,000 tested, 0.57% active;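 active = growth inhibition above about 58% in most replicates, limit read from the data, passing the limit was not always enough; inconclusive = exactly half the replicates above a set limit; inactive = most replicates below a set limit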;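 also: all wells also contain fluconazole at 8 µg/ml as a sub-toxic cotreatment; 0% = median of DMSO wells and 100% = median of geldanamycin control wells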
ALR H2O2 inh = inhibitors of human ALR sulfhydryl oxidase, primary screen, biochemical, H2O2 detection, HRP-luminol luminescence, single point | FAD-linked sulfhydryl oxidase ALR (Homo sapiens), P55789 | purified ALR, DTT oxidation | inhibition, % (test concentration not listed) | 290,000 tested, 3.8% active | AID 485317, 2010;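 active = mean replicate inhibition above about 79%, with every replicate also reaching it, limit read from the data; inconclusive = only one of the two criteria met; inactive = mean below limit and not every replicate reaching it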
Target sequence (P55789 whole entry, looked up): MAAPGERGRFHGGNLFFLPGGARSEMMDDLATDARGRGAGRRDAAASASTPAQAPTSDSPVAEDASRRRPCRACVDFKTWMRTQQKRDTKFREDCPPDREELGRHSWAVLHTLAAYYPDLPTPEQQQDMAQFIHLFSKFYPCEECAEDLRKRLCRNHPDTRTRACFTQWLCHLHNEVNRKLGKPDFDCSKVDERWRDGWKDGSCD
ATG4B inhibitor = ATG4B protease inhibitors, primary screen, biochemical, fluorescence, uHTS; inhibition, % at 8.33 µM; 340,000 tested, 0.51% active; AID 504462, 2011; ATG4B cleavage of LC3-PLA2, NBD-HPC fluorescence, 1 h; Cysteine protease ATG4B (Homo sapiens), Q9Y4P1; in the data active = inhibition above about 40%
Target sequence (Q9Y4P1 whole entry, looked up): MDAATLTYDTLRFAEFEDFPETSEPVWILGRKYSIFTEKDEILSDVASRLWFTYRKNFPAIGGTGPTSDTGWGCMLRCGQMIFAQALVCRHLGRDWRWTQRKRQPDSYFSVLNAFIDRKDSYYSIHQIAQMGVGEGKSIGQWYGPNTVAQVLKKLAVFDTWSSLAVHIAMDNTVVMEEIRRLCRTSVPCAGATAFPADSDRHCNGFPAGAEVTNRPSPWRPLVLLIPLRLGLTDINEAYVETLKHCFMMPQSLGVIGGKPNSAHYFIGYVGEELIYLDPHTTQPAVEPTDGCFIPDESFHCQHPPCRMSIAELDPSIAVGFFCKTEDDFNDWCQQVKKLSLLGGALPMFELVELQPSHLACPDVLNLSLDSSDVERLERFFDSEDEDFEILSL
NALP1 yeast inh = NALP1 inflammasome inhibitors in reconstituted yeast, colorimetric, S. cerevisiae, triplicate retest; S. cerevisiae NALP1/ASC/caspase-1 growth, X-gal OD620, 72 h; inhibition, % at 10 µM; 280,000 tested, 0.61% active; AID 2071, 2009; in the data active = inhibition mostly above about 24%, no sharp cut-off; inactive = mostly below about 32%
UCH37 inh = inhibitors of human UCH37 deubiquitinase, primary screen, biochemical, Ub-AMC cleavage, fluorescence; Ubiquitin carboxyl-terminal hydrolase isozyme L5 (Homo sapiens), Q9Y5K5; purified proteasome/UCH37; inhibition, % (test concentration not listed); 330,000 tested, 0.33% active; AID 588478, 2011;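 active = mean inhibition over replicate wells above about 20%, limit read from the data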;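 also: 0% = compound-free wells with enzyme and 100% = wells lacking proteasome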
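Material: Human UCH37 enzyme supplied as purified proteasome complex | Schedule: 30 min preincubation with enzyme, 25 min cleavage at room temperature | Detection: AMC fluorescence 355/460 nm | Measure: % inhibition of Ub-AMC cleavage fluorescence | Controls: Wells without proteasome as full block, compound-free enzyme plus substrate as uninhibited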
NALP3 yeast conf = NALP3 inhibitors retested in yeast, confirmation, luminescence, single concentration; shares compounds with NALP3 yeast inh; yeast expressing human NALP3; inhibition, % at 10 µM; 1,300 tested, 81% active; AID 435006, 2010; in the data active = inhibition above about 48%
Casp1 ASC ctr = CASP1-PYCARD signaling inhibition in yeast, confirmatory test, counterassay for NLRP3 inhibitor program, one-dose. inhibition, % at 10 µM. shares compounds with NALP3 yeast inh. AID 488784, 2010. yeast expressing Caspase-1-ASC, luminescence counter screen. 1,000 tested, 66% active
NALP3 retest = NALP3 inhibitors in yeast, repeat test, confirmation, luminescence, single concentration, retest; inhibition, % at 10 µM; shares compounds with NALP3 yeast inh; 1,000 tested, 53% active; yeast expressing human NALP3, luminescence read-out
The depositor's hits bear a star; i = inactive; ? = inconclusive; / = not tested or not shown. Rule as the data show it, unless noted: active = inhibition above about 50%; inactive = the rest.

SMILES	NALP3 yeast inh	Calb FLC	ALR H2O2 inh	ATG4B inhibitor	NALP1 yeast inh	UCH37 inh	NALP3 yeast conf	Casp1 ASC ctr	NALP3 retest
Cn1c2ccccc2c(=O)c2c(=O)n(C3CCCCCC3)c(C3CCCCC3)nc21	/	11	/	36	45	/	/	/	/
Cc1ccc(C=NNc2cccc3cccnc23)c(O)c1	/	/	/	/	/	-4	/	/	/
Cc1csc(=NC(=O)c2ccccc2)n1C	62*	2	/	-8	2	2	75*	73*	68*
Cc1cc(O)cc2c(=O)c3ccccc3sc12	79*	-3	1	-8	7	-2	92*	54*	63*
COc1cc(OC)c(C=NNC(=O)c2ccc(Cn3nc([N+](=O)[O-])cc3C)cc2)c(OC)c1	/	/	/	/	/	3	/	/	/
O=C(NN=CC1CC2CCC1C2)c1ccc2c(c1)OCO2 (configuration not stated)	/	/	/	/	/	0	/	/	/
Cn1cccc1/C=C1\Cc2ccccc2C1=O	54*	4	-17	14	2	2	69*	/	/
O=C1c2cccc(O)c2C(=O)c2c(O)cccc21	60*	/	-10	/	76	/	64*	/	/
CC1(C)C[C@H](O)[C@]2(CO)[C@H](O)C[C@]3(C)C(=CCC4[C@@]5(C)CC[C@H](O)C(C)(C)C5CC[C@]43C)[C@@H]2C1 (some centres not stated)	27	/	-3	4	/	/	/	/	/
Cc1ccc(C)c(NC(=O)c2cc3ccccc3o2)c1	55*	-2	1	-1	21	-1	44	52*	41
CCn1c(SCC(=O)Nc2nccs2)nnc1C1CC1	16	/	1	4	-85	1	/	/	/
Cc1ccc(C(N)=NOC(=O)C(C)c2ccc([N+](=O)[O-])cc2)cc1 (configuration not stated)	/	/	/	/	/	0	/	/	/
Cc1cccc(N(C)c2ccc3cc(S(=O)(=O)N4CCCC4)ccc3n2)c1	68*	-12	1	-1	-56	-118	79*	75*	58*
COc1ccc(/C=C/C(=O)c2ccc([N+](=O)[O-])o2)cc1OC	50*	0	64	1	/	2	54*	80*	58*
COc1ccc2cc(C[C@@H]3CC[C@@H](CNC(N)=O)O3)ccc2c1	/	/	/	38	/	4	/	/	/
Cc1ccc(-c2nc(CNC(=O)c3cc(C)on3)cs2)cc1	66*	/	5	-7	20	4	75*	68*	54*
CCOc1cc(C)c(S(=O)(=O)N2CCCCC2)cc1C	74*	-25	0	-1	1	3	76*	80*	65*
N#C/C(=C/c1cccs1)c1nc2ccccc2[nH]1	80*	4	-2	-11	63	-21	70*	84*	88*
CCOc1ccc(C=NNC(=S)NC2CC3C=CC2C3)cc1 (configuration not stated)	/	/	/	/	/	3	/	/	/
CC(=NNC(=O)c1nnn(-c2nonc2N)c1-c1ccc2c(c1)OCO2)c1ccccc1	/	/	/	/	/	-2	/	/	/
Cc1cccc(C(=O)O/N=C(\N)Cc2cccc3ccccc23)c1	53*	12	-5	46*	32	4	65*	48	64*
Cc1ccc(C=Nn2c(=O)c(C(C)(C)C)nn3cnnc23)cc1	/	/	/	/	/	3	/	/	/
Cc1cccc(NC2=C/C(=N/S(=O)(=O)c3cccs3)c3ccccc3C2=O)c1	/	/	/	28	20	/	/	/	/
NCCc1nnc(SCc2c(F)cccc2Cl)o1	77*	-9	-49	1	6	-1	88*	72*	83*
O=C(Nc1nnc(-c2ccco2)s1)C1CCCCC1	58*	-8	42	-3	27	-6	42	37	36
SMILES	NALP3 yeast inh	Calb FLC	ALR H2O2 inh	ATG4B inhibitor	NALP1 yeast inh	UCH37 inh	NALP3 yeast conf	Casp1 ASC ctr	NALP3 retest
O=C1c2ccsc2SCCN1Cc1ccccc1	58*	-36	-12	0	8	6	43	48	47
CC(C)NC(=O)[C@]1(C)CCC[C@@]2(C)C3CC[C@@]4(C)C[C@]3(CCC21)CC4=O (some centres not stated)	59*	/	8	-1	/	2	49	53*	53*
CC1(C)[C@@H](O)CC[C@]2(C)C3C(O)C=C4[C@H]5C[C@@](C)(C(=O)O)CC[C@]5(C)CC[C@]4(C)[C@]3(C)CC[C@@H]12 (some centres not stated)	60*	22	/	/	/	/	70*	/	/
COC(=O)CCC(C)=NNc1ccc([N+](=O)[O-])cc1[N+](=O)[O-]	/	/	/	/	/	8	/	/	/
Cc1ccc(-c2nc(CS(=O)(=O)CC(=O)N3CCN(C)CC3)c(C)o2)cc1	-3	7	45	-3	17	1	/	/	/
COc1ccc(C=C2c3ccccc3C(=O)c3ccccc32)c(OC)c1	9	7	-8	/	-2	/	/	/	/
CCn1c2ccccc2c2cc(/C=N/n3cn[nH]c3=S)ccc21	68*	-12	98*	-5	7	/	74*	82*	63*
O=C(CCN1CCN(c2ccccc2)CC1)NN=Cc1ccc([N+](=O)[O-])o1	/	/	/	/	/	10	/	/	/
CC(=NNC(=O)c1cccc(NN=C(C)c2ccncc2)c1)c1ccncc1	/	/	/	/	/	11	/	/	/
O=S(=O)(c1cccs1)N1CCN(c2ccc(Cl)cc2)CC1	58*	-1	2	-15	33	0	63*	46	37
CCON=C(C)c1c(O)c(CC)c(-c2ccccc2)n(-c2ccccc2)c1=O	/	/	/	/	/	3	/	/	/
O=C(NN=Cc1cccc([N+](=O)[O-])c1)C1COc2ccccc2O1 (configuration not stated)	/	/	/	/	/	5	/	/	/
Cc1cc(C)n2ncc(-c3cccc(Br)c3)c2n1	51*	-15	-6	-6	5	-11	62*	31	24
CCCOc1ccc(-c2cn3ccccc3n2)cc1	72*	-23	-2	4	5	-68	56*	88*	76*
O=C(Nc1cccc(Cl)c1)c1ccc2c(=O)n3c(nc2c1)CCCCC3	70*	3	/	-8	1	/	66*	/	/
O=C(Nc1cccc(S(=O)(=O)N2CCCCC2)c1)c1ccc2ccccc2n1	-104	11	-9	-9	-16	-2	-58	/	/
O=[N+]([O-])c1cc(Br)c(O)c(/C=N/Nc2nnnn2-c2cccc3ccccc23)c1	52*	69	15	17	13	/	47*	/	/
CC1(C)C2CC[C@]3(C)C(CC=C4[C@@H]5C[C@@](C)(CO)[C@@H]6C[C@@]5(CC[C@]43C)C(=O)O6)[C@@]2(C)CC[C@@H]1O (some centres not stated)	55*	9	-10	1	/	0	58*	28	30
CN(C)c1oc(/C=C/c2ccccc2)nc1C#N	54*	-5	14	-5	32	i	42	57*	50*
CC(C)(C)c1ccc(C(=O)Nc2cccc(-n3cnnn3)c2)cc1	52*	-8	4	-11	18	-1	65*	58*	27
